ChEMBL document CHEMBL1144352, “Effects of flavonoids on cell proliferation and caspase activation in a human colonic cell line HT29: an SAR study” (2005)

Key:
Assay type in all cases: functional
[1] = tested on: HT-29; assay: Antiproliferative effect against human colonic cell line (HT-29) after 6 hr at a concentration of 50 uM
In short: (§1)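 HT-29 cells plated at 15 000/well in DMEM with 5% fetal calf serum for 24 h, then medium replaced with fresh medium containing compound at 50 µM plus 200 µM sodium ascorbate. After incubation, neutral red (50 µg/mL) uptake for 2 h, formaldehyde/CaCl2 fixation, ethanol:acetic acid extraction, OD 550 nm. Result as % of control cells, mean ± SD, n > 18 wells, ≥4 experiments.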

[2] = tested on: HT-29; assay: Antiproliferative effect against human colonic cell line (HT-29) after 24 hr at a concentration of 50 uM; in short: as §1
[3] = tested on: HT-29; assay: Caspase 3/7 activity is expressed as ratio of caspase activation in treated human colonic cell line (HT-29) to that of untreated control cells after 5 hr
In short: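 Caspase 3/7 measured with ApopOne kit. HT-29 cells were seeded at 15 000/well and exposed to test molecule for 5 h. Reagent containing caspase substrate and lysis buffer was then added, followed by 45 min at 37 °C. Fluorescence read at excitation 485 nm and emission 538 nm. Reported as ratio of treated to untreated control, mean of duplicate wells on one plate.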

SMILES: CC(C)=CCC/C(C)=C/CC/C(C)=C/COc1cc(O)c2c(=O)cc(-c3ccccc3)oc2c1
- Activity [1]: 87.8
- Activity [2]: 83.3

SMILES: O=c1c(O)c(-c2ccc(O)cc2)oc2cc(O)cc(O)c12 [KAEMPFEROL]
- Activity [1]: 92
- Activity [2]: 89.6
- Caspase induction [3]: 1.8

SMILES: CC(C)=CCc1c(O)cc(O)c2c(=O)cc(-c3ccc(O)cc3)oc12
- Activity [1]: 76.9
- Activity [2]: 56.2

SMILES: COc1ccc(-c2oc3cc(O)cc(O)c3c(=O)c2O)cc1 [KAEMPFERIDE]
- Activity [1]: 99.77
- Activity [2]: 84.7
- Caspase induction [3]: 1

SMILES: CC(C)=CCC/C(C)=C/Cc1c(O)cc(O)c2c(=O)cc(-c3ccccc3)oc12
- Activity [1]: 18
- Activity [2]: 7.6
- Caspase induction [3]: 9

SMILES: C=CC(C)(C)c1c(O)cc(O)c2c(=O)c(OC)c(-c3ccc(OC)cc3)oc12
- Activity [1]: 34.5
- Activity [2]: 20.1
- Caspase induction [3]: 8.1

SMILES: C=CC(C)(C)c1c(O)cc(O)c2c(=O)c(O)c(-c3ccc(OC)cc3)oc12
- Activity [1]: 56.4
- Activity [2]: 42.1

SMILES: C=CC(C)(C)c1c(O)cc2oc(-c3ccccc3)cc(=O)c2c1O
- Activity [1]: 90.4
- Activity [2]: 79.1

SMILES: Cc1c(O)cc2oc(-c3ccccc3)cc(=O)c2c1O
- Activity [1]: 104
- Activity [2]: 101

SMILES: C=CC(C)(C)c1c(O)cc(O)c2c(=O)c(OC)c(-c3ccc(OC)c(OC)c3)oc12
- Activity [1]: 8.5
- Activity [2]: 4.7
- Caspase induction [3]: 5.2

SMILES: O=c1cc(-c2ccccc2)oc2cc(O)cc(O)c12 [CHRYSIN]
- Activity [1]: 86.6
- Activity [2]: 62.8
- Caspase induction [3]: 0.8

SMILES: CC(C)=CCc1c(O)cc(O)c2c(=O)c(O)c(-c3ccc(O)cc3)oc12
- Activity [1]: 78.8
- Activity [2]: 71.1
- Caspase induction [3]: 2.7

SMILES: O=c1cc(-c2ccccc2)oc2cc(OCc3ccccc3)cc(O)c12
- Activity [1]: 96.6
- Activity [2]: 87.1

SMILES: C=CC(C)(C)c1c(O)cc(O)c2c(=O)c(OC)c(-c3ccccc3)oc12
- Activity [1]: 79.3
- Activity [2]: 79.4
- Caspase induction [3]: 1.3

SMILES: COc1ccc(-c2cc(=O)c3c(OC)c(OC)c(OC)cc3o2)cc1O
- Activity [1]: 95.4
- Activity [2]: 102.1

SMILES: COc1ccc(-c2oc3cc(O)cc(O)c3c(=O)c2OC)c(OC)c1OC
- Activity [1]: 89.7
- Activity [2]: 91.5

SMILES: O=c1c(O)c(-c2ccc(O)c(O)c2)oc2cc(O)cc(O)c12 [QUERCETIN]
- Activity [1]: 61.4
- Activity [2]: 51.3
- Caspase induction [3]: 1

SMILES: C=CC(C)(C)c1c(O)cc(O)c2c(=O)c(O)c(-c3ccccc3)oc12
- Activity [1]: 76.7
- Activity [2]: 63
- Caspase induction [3]: 1.1

SMILES: COc1cc(-c2cc(=O)c3c(OC)c(OC)c(OC)cc3o2)cc(OC)c1OC
- Activity [1]: 94.2
- Activity [2]: 100.7

SMILES: CC(C)=CCc1c(O)cc2oc(-c3ccccc3)cc(=O)c2c1O
- Activity [1]: 87.9
- Activity [2]: 87.9

SMILES: COc1cc(-c2oc3cc(O)cc(O)c3c(=O)c2OC)cc(OC)c1OC
- Activity [1]: 101.9
- Activity [2]: 101.8

SMILES: CC(C)=CCc1c(O)cc(O)c2c(=O)c(O)c(-c3ccc(O)c(O)c3)oc12
- Activity [1]: 68
- Activity [2]: 67
- Caspase induction [3]: 1.9

SMILES: COc1cc2oc(-c3ccccc3)cc(=O)c2c(O)c1C
- Activity [1]: 92.2
- Activity [2]: 83.8

SMILES: C=CC(C)(CC/C=C(\C)CCC=C(C)C)c1c(O)cc(O)c2c(=O)cc(-c3ccccc3)oc12 (configuration not stated)
- Activity [1]: 43.3
- Activity [2]: 24.5
- Caspase induction [3]: 6.9

SMILES: O=c1cc(-c2ccccc2)oc2cc(O)c(Cc3ccccc3)c(O)c12
- Activity [1]: 65.3
- Activity [2]: 57.6

SMILES: O=C(/C=C/c1ccc(O)cc1)c1c(O)cc(O)cc1O [4,2',4',6'-TETRAHYDROXYCHALCONE]
- Activity [1]: 102
- Activity [2]: 94.1

SMILES: C=CC(C)(C)c1cc(C(=O)/C=C/c2ccccc2)c(O)cc1O
- Activity [1]: 35.4
- Activity [2]: 15.6
- Caspase induction [3]: 7.3

SMILES: COc1ccc(-c2oc3cc(O)cc(O)c3c(=O)c2OC)cc1 [ERMANIN]
- Activity [1]: 92
- Activity [2]: 77.1
- Caspase induction [3]: 1.2

SMILES: CC(C)=CCC/C(C)=C/COc1cc(O)c2c(=O)cc(-c3ccccc3)oc2c1
- Activity [1]: 90.4
- Activity [2]: 84.3
- Caspase induction [3]: 1.2

SMILES: C=CC(C)(CCC=C(C)C)c1c(O)cc(O)c2c(=O)cc(-c3ccccc3)oc12 (configuration not stated)
- Activity [1]: 28.4
- Activity [2]: 28.1
- Caspase induction [3]: 8.9

SMILES: COc1cc(O)cc2oc(-c3ccccc3)cc(=O)c12
- Activity [1]: 104.7
- Activity [2]: 107.6

SMILES: COc1ccc(C(=O)/C=C(\O)c2ccc(O)cc2O)cc1
- Activity [1]: 96.2
- Activity [2]: 96.6

SMILES: COc1c(-c2ccccc2)oc2c(O)c(O)c(CC=C(C)C)c(O)c2c1=O
- Activity [1]: 59.8
- Activity [2]: 71.8
- Caspase induction [3]: 3.5

SMILES: COc1cc(OC)c(-c2oc3cc(O)cc(O)c3c(=O)c2OC)cc1OC
- Activity [1]: 90
- Activity [2]: 92.5

SMILES: O=c1cc(-c2ccccc2)oc2c(Cc3ccccc3)c(O)cc(O)c12
- Activity [1]: 103.2
- Activity [2]: 97.4

SMILES: CC(C)=CCc1c(O)c(O)c2oc(-c3ccccc3)cc(=O)c2c1O
- Activity [1]: 67.4
- Activity [2]: 71.7
- Caspase induction [3]: 1.6

SMILES: COc1ccc(-c2oc3cc(O)cc(O)c3c(=O)c2OC)cc1OC
- Activity [1]: 87.9
- Activity [2]: 74.2
- Caspase induction [3]: 1.1

SMILES: CC(C)=CCOc1cc(O)cc2oc(-c3ccccc3)cc(=O)c12
- Activity [1]: 17
- Activity [2]: 19.4
- Caspase induction [3]: 1.4

SMILES: C=CC(C)(C)c1c(O)cc(O)c2c(=O)cc(-c3ccccc3)oc12
- Activity [1]: 76.7
- Activity [2]: 57.7
- Caspase induction [3]: 1.1

SMILES: CC(C)=CCC/C(C)=C/Cc1c(O)cc2oc(-c3ccccc3)cc(=O)c2c1O
- Activity [1]: 58.2
- Activity [2]: 53.9
- Caspase induction [3]: 1.9

SMILES: O=C1C[C@@H](c2ccc(O)cc2)Oc2cc(O)cc(O)c21 [NARINGENIN]
- Activity [1]: 102.2
- Activity [2]: 94.8

SMILES: CC(C)=CCc1c(O)cc(O)c2c(=O)cc(-c3ccccc3)oc12
- Activity [1]: 86.3
- Activity [2]: 75.5
- Caspase induction [3]: 0.9
